In paper PMC3322254 (Biochemical Pharmacology, 2012):

What was measured:
A2AAR = A2AAR (Homo sapiens, UniProt P29274); test: FCM binding of MRS5449 to HEK cells expressing the A2AAR
Method in brief: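 Stably transfected lines grew in DMEM/F12 (1:1) with 10% FBS, 2 mM L-glutamine and penicillin/streptomycin: A1AR CHO cells under 500 μg/ml hygromycin B, A2AAR HEK293 cells under 800 μg/ml G418. Cells were seeded about 400,000/well and grown 24 h at 37 °C, 5% CO2. At about 80% confluency the medium was refreshed and the fluorescent tracer added. Cells were then washed, detached with 0.2% EDTA and read by flow cytometry (488 nm excitation), with autofluorescence subtracted.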

hA3AR [1] = target: T1, hA3AR (Homo sapiens, UniProt P0DMS8); test: Radioligand membrane binding assay with [125I]I-AB-MECA
T1 sequence (P0DMS8 1-318): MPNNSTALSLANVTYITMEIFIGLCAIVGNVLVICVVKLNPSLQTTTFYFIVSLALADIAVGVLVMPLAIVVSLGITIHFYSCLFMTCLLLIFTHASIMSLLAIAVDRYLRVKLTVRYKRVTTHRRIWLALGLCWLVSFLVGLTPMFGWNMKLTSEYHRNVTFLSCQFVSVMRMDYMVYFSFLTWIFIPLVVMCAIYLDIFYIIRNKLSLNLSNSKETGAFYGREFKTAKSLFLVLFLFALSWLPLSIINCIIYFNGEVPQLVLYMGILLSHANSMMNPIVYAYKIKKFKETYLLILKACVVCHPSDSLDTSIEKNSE
Method in brief: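 Membranes came from CHO (hA1, hA3) or HEK293 (hA2A) cells, homogenized in 50 mM Tris-HCl pH 7.5 with 10 mM MgCl2, pelleted at 20,000 × g and stored at −80 °C with 3 units/ml adenosine deaminase. Protein was measured by Bradford. […] Ki values were obtained at each subtype.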

hA3AR [2] = target: T1, hA3AR; test: Fluorescent ligand binding
Method in brief: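 hA3AR-CHO cells were incubated in medium at 37 °C, 5% CO2. Preliminary screen: 1 h with conjugates at 1.5–20 μM or tracer at 10 nM. Saturation: tracer 2.5–250 nM for 1 h. Kinetics: 10 nM tracer, read from 5 min to 3 h, with dissociation started at 90 min by 10 μM non-fluorescent A3AR antagonist. Cells were EDTA-detached and read by flow cytometry; MFI was corrected for autofluorescence and converted to MESF using bead calibration.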

A2AAR, sequence (P29274 whole entry): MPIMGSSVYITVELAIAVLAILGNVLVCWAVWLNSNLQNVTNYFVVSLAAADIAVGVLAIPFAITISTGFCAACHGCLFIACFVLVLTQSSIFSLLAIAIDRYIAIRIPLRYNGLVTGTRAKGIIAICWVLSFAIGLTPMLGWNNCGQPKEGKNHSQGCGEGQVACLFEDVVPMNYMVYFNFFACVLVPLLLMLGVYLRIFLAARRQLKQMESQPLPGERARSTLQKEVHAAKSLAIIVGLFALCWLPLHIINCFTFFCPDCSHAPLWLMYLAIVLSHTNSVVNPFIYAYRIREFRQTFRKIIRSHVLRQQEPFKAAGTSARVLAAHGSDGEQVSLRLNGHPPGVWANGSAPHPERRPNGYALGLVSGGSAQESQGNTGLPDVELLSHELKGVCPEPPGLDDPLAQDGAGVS

## N=c1ccc2c(-c3ccc(C(=O)NCCCCCCn4cc(CCCC(=O)Nc5nc6ccc(Cl)cc6c6nc(-c7ccco7)nn56)nn4)cc3C(=O)O)c3ccc(N)c(S(=O)(=O)O)c3oc-2c1S(=O)(=O)O [Compound 9, 2-(6-Amino-3-iminio-4,5-disulfonato-3H-xanthen-9-yl)-5-((6-(4-(4-((9-chloro-2-(furan-2-yl)-[1,2,4]triazolo[1,5-c]quinazolin-5-yl)amino)-4-oxobutyl)-1H-1,2,3-triazol-1-yl)hexyl)carbamoyl)benzoate]
A2AAR
  binding compared with the binding to the A3AR (expressed as 100%): 0.5%
hA3AR [1]; read-out: A3 Ki, CHO cells stably expressing hA3AR, agonist radioligand [125I]I-AB-MECA
  Ki: 6.4 ± 2.5 nM
hA3AR [1]; versus hA1 and hA2AARs, from radioligand Ki values
  selectivity for the A3AR: over 10 fold
hA3AR [2]; 10 nM MRS5449, in presence of 10 μM MRS1220 or 10 μM Cl-IB-MECA or in control CHO cells
  Nonspecific binding, % of total binding: less than 1%
hA3AR [2]; preliminary FCM, 1 h, 37 °C, 1.5-20 μM for 1-6, 10 nM MRS5449
  fluorescence emission (MFI) of cell-bound ligand: sufficiently high MFI
